Measurements: the EternaBench riboswitch data

System: MS2 coat protein
Assay: apparent Kd, MS2 coat protein; higher = weaker binding; RNA-MaP array; FMN 200 µM where present
Summary of the method: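 Each design was made on Illumina sequencing-chip clusters by stalled E. coli RNA polymerase and titrated with SNAP-549-labelled MS2 coat protein from 0.7 or 1.5 nM, doubling to 3 µM, in the absence and then the presence of constant ligand. The buffer was 100 mM Tris-HCl pH 7.5, 80 mM KCl, 4 mM MgCl2, BSA, DTT, yeast tRNA and Tween-20. The apparent Kd is the median of filtered per-cluster fits of binding curves, with green signal normalised to red-channel RNA signal and control-cluster median Fmax.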

[1] = designed as: OFF switch for flavin mononucleotide, no ligand
[2] = ligand present: flavin mononucleotide, designed as: OFF switch for flavin mononucleotide
[3] = designed as: ON switch for flavin mononucleotide, no ligand
[4] = ligand present: flavin mononucleotide, designed as: ON switch for flavin mononucleotide

Sequence | apparent Kd [1] [nM] | apparent Kd [2] [nM] | apparent Kd [3] [nM] | apparent Kd [4] [nM]
GUCGUGUGAGGAUAUGAUUAAUAGACGGGAUUGCGACUGCAUCAGAAGGCACAUGAGGAUCACCCAUGUAUGAA | 19.4 | 63.5 |  | 
AUAGUUUUCAUAGGAUAUUGAAUUAUAUUUAAUCAAGAAGGAUGAAUACAUGAGGAUCACCCAUGUUAACAUGGAUUAAGUAGU | 20.9 | 44.3 |  | 
UUAUUUGUACAAGGAUAUCUAUUAUAUUCACAUCCUACAUGAGGAUCACCCAUGUUAUAUAUUUUAGAGAAGGUGUAUUGUCUG |  |  | 29.9 | 35.3
AUGCUUUAUGUAGGAUAUUCAAACGGUAAGAAUGGAGAAGGACAUGAGGAUCACCCAUGUAAAAUAUUAUUAGAUAUCAUACAU | 22.1 | 19.4 |  | 
UUUCUCUGUGUGAGGAUAUACUUGUUUGGGUUUUUGUAGAAGGCACAUGAGGAUCACCCAUGUAUUUUGUCGUG | 34.4 | 55.6 |  | 
GAAGAACAUGAGGAUCACCCAUGUGAUUCGCAUGUAGGAUAUGGGCACGCGCCCGCGUGUCUAGAAGGACAGGCUA |  |  | 69.3 | 109
AAUAUGUUGCAGAAGGCUAUGUUGUGGUAGUACCUCAUGACAUGAGGAUCACCCAUGUUUGUGUUGGAGGAUAUGCAAUAUAUU | 12.7 | 40.6 |  | 
UCAUUAUAAAUCCAUCAUAACUACAUGAGGAUCACCCAUGUGCAGGAUAUCGAUAAUUUAACUAACGAGAAGGGCAUUUACAGA | 37.6 | 139 |  | 
AGCUAGAGAGGAUAUACGUAGGAAAAAAAAGUCUGAUCCCUACAUGAGGAUCACCCAUGUAGAAGGCUCUGGCA | 91.5 | 81.8 |  | 
GUCUCAGCUGAGGAUAUAUUCUCCCUUGAGGGAAUAGAAGGCAGUACAUGAGGAUCACCCAUGUGGUUCGUUUG | 122 | 327 |  | 
CGGUCGAUGUAAGGAUAUCGACUGGAUAACAGUCGAGAAGGUACAUGAGGAUCACCCAUGUAAUCCUAAUAAUAAUAACGACCG | 12.6 | 18 |  | 
AAAAAACAUGAGGAUCACCCAUGUGAGGAUAUGAUGCGAAUAAAGAAAGAAGAAAGCAUCAGAAGGCACACCUA | 50.1 | 83.9 |  | 
CAAUUUAUAACAGGAUAUGUAAUACAAUAGUUAAUAGAAGGGUUUAAUACAUGAGGAUCACCCAUGUCAUGUGUCAUAAUUACC | 33 | 26 |  | 
GUCCUACAUGAGGAUCACCCAUGUAAGGAUAUGCUAGCGGUCGGAUGACUGACUGCUAGCAGAAGGUACAUGAU | 15.2 | 24.9 |  | 
AACAUGUGAGGAUAUGAGAACAGCCGGGAGGGCUGUGUAAAUUAGAAGGCACAUGAGGAUCACCCAUGUGACCU | 18.2 | 27.8 |  | 
UGAGUGCGUGUUAGGAUAUGGUUUGGUGUUUCGGGCUAGAAGGGACAUGAGGAUCACCCAUGUAACUGGCGGGU | 53.3 | 51 |  | 
ACAAGACAUGAGGAUCACCCAUGUGAGGAUAUGCUCGGAUGACAUGACGUUAGCUAACGCAGAAGGCACAAUAA | 55.8 | 56 |  | 
ACAUGAGGAUCACCCAUGUAAAAUGAAGAAGGUAGAUACUUGAGGAUCACCCAUGUACAUGGGACUAAGGAUAUUCUAAUAAUU |  |  | 76.9 | 64.3
GCAGACGUAGUGAGGAUAUGCUCUACCUCGGUAGAGCAGAAGGCACAUGAGGAUCACCCAUGUGGCUCCUCAUC | 15.6 | 21.9 |  | 
GUUUUUUUUAGUUCAUACUAUAAGAUAGAAGGUGAAAUAUAGACAUGAGGAUCACCCAUGUAAUUCAAGGAUAUGUAGUUACUC |  |  | 44.1 | 24.8
UGUUGUUCCGCAGGAUAUGUAUUAGAUUAUAAUACAGAAGGGCGAUAACAUGAGGAUCACCCAUGUGUGGACAAUAAGGAAGAG |  |  | 602 | 81.2
AAAUCGGUAGGAUAUACGAUUUGGUACUAGACCGAGGAACCACAUGAGGAUCACCCAUGUAGAAGGACCAGAUA | 20.7 | 13.9 |  | 
AGUGUCAUCCAGAAGGCCUCAUUACAUGAGGAUCACCCAUGUAAUCGUGGGAGGAUAUGGAUGAUACAGCUACGUUUCGUAGCA |  |  | 7.42 | 4.65
CAGAGGAUGUAAGGAUAUCGUCAGGAAUACUGACGAGAAGGUACAUGAGGAUCACCCAUGUAUAUGAAAGAUAAUAAACCUCUG | 14.4 | 17.2 |  | 
